Measured values: the RNAGym collection of RNA variant scans (doi:10.1126/science.aae0568)
Fewer inactive variants are shown than the library holds.

B1: tRNA (parent)
chain: GUUCCGUUGGCGUAAUGGUAACGCGUCUCCCUCCUAAGGAGAAGACUGCGGGUUCGAGUCCCGUACGGAACG

Variants of: B1
Test: yeast fitness relative to wild type (ratio to wild type); higher = fitter; tRNA-Arg(CCU), competitive growth, 37 C, YPD
How it was run: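 Genotype frequency changes were the basis for Darwinian fitness relative to wild type. The frequencies came from 100-nucleotide paired-end sequencing of gene amplicons from the start population and each end population of pooled yeast strains with tRNA-Arg(CCU) gene variants at the native locus. Competition ran in YPD at 37°C for 24 hours in six replicates, genotypes needed ≥ 100 starting reads, and estimates < 0.5 were set to 0.5.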

U8G C27U G44C U47A C60U and U8G A14G G18A U47A C55G cannot be ordered by yeast fitness: no more than 0.5 for the first, no more than 0.5 for the second.

First: U8G U16C
Second: U8G C24G G63C
The yeast fitness of the first is higher: 0.6 for the first, no more than 0.5 for the second.

G9A A15U C29G C33U A36C G67A and U8G C11U C24U A37U C66A cannot be ordered by yeast fitness: no more than 0.5 for the first, no more than 0.5 for the second.

U8G C22U U26A G52A and U8G G39C U59G C66U cannot be ordered by yeast fitness: no more than 0.5 for the first, no more than 0.5 for the second.

U8G U35G C55G and U8G G12A A21C U26C C60U cannot be ordered by yeast fitness: no more than 0.5 for the first, no more than 0.5 for the second.

Compared with U8C G56A A69C, U8C U13C A14C C30U A42G G50C C55U is lower in yeast fitness: 0.836 for the first, 0.671 for the second.

U8G A43U C49U C55U and U8G G9C C33A G68A cannot be ordered by yeast fitness: no more than 0.5 for the first, no more than 0.5 for the second.

G9A A42C C55G and U8G C11A C27U A37G G39C C49G cannot be ordered by yeast fitness: no more than 0.5 for the first, no more than 0.5 for the second.

Compared with U8G C22U C62U, U8G A14U G50A is lower in yeast fitness: 0.529 for the first, no more than 0.5 for the second.

First: U8G A37C G52C
Second: U8C G39A
The yeast fitness of the first is lower: 0.627 for the first, 0.874 for the second.

First: U8C G39C
Second: U8G A21C C24U C33A
The yeast fitness of the first is higher: 0.67 for the first, no more than 0.5 for the second.

U8C U28A C29G A57C G67A and G9A A21G G58C A70C cannot be ordered by yeast fitness: no more than 0.5 for the first, no more than 0.5 for the second.

Going from U8G C24U C29G A45G C61U A65C G67A G68A to U8G C22U, the yeast fitness rises from 0.568 to 0.632.

Compared with G9A A14G A37G, U8G C66U is higher in yeast fitness: 0.624 for the first, 0.668 for the second.

Going from U8G U16G C62G to G9A A36U G39A A57G A69C, the yeast fitness falls from 0.616 to no more than 0.5.

Going from U8G A43U to U8C U16C G25C U47A A65G, the yeast fitness falls from 0.66 to no more than 0.5.

Going from U8G A42U A69C to U8G G25C A36G G48A C60A, the yeast fitness falls from 0.509 to no more than 0.5.

G9A A40C A45G A57G and U8C U16G G25A A70G cannot be ordered by yeast fitness: no more than 0.5 for the first, no more than 0.5 for the second.

U8G A20G A37G G44A A65C and G9A A15U A20G A65U cannot be ordered by yeast fitness: no more than 0.5 for the first, no more than 0.5 for the second.

Going from U8C G41A to G9A A37G A40U C49A A57U, the yeast fitness falls from 0.92 to no more than 0.5.

U8G A42G A57G and U8G G52A A70U cannot be ordered by yeast fitness: no more than 0.5 for the first, no more than 0.5 for the second.

U8G A37G C55U and G9A A15C A43U cannot be ordered by yeast fitness: no more than 0.5 for the first, no more than 0.5 for the second.

First: U8G C11G U32A A57U C60A G68C
Second: U8C G44A G48A C49A U59A
The yeast fitness of the first is lower: no more than 0.5 for the first, 0.524 for the second.

Going from U8G U54C to U8G A45C C49U, the yeast fitness falls from 0.565 to no more than 0.5.

First: U8G U13A C30U G39C C55G
Second: U8C U16C G67U
The yeast fitness of the first is lower: 0.526 for the first, 0.576 for the second.

First: G9A A20G C30U G52A G68A
Second: U8C G44C G48A G51A
The yeast fitness of the first is lower: no more than 0.5 for the first, 0.674 for the second.

Going from U8G A14G U26A C62U to G9A A15G A20U U28C, the yeast fitness falls from 0.578 to 0.551.

First: U8C U64A A65U
Second: U8G C27U C30A A43C C60U
The yeast fitness of the first is higher: 0.553 for the first, no more than 0.5 for the second.

G9A A14U C29G C34A G56A and U8G A20C U35C C49A C62A cannot be ordered by yeast fitness: no more than 0.5 for the first, no more than 0.5 for the second.

First: U8G C11A C30U A57U
Second: U8C U26G C33G A37C U54A
The yeast fitness of the first is higher: 0.613 for the first, no more than 0.5 for the second.

U8C U19A C24U G38A U54C C66A and U8G C49G A57U cannot be ordered by yeast fitness: no more than 0.5 for the first, no more than 0.5 for the second.

Going from G9A A20U A21U to U8G U53C, the yeast fitness rises from no more than 0.5 to 0.806.

U8G C22G G25A G63C and U8G C33A A37U G38C A70C cannot be ordered by yeast fitness: no more than 0.5 for the first, no more than 0.5 for the second.

Compared with U8C G44C C46A, U8G G17A C31A is lower in yeast fitness: 0.769 for the first, no more than 0.5 for the second.

Compared with U8C U26A A40U, U8C G38A is higher in yeast fitness: 0.613 for the first, 0.885 for the second.

Compared with U8C G38C, U8G G10A C62G is lower in yeast fitness: 0.799 for the first, no more than 0.5 for the second.

Compared with U8C G68U, U8C G68C is higher in yeast fitness: 0.857 for the first, 0.958 for the second.

Compared with G9A A42G C61A, U8C U16C U59A is lower in yeast fitness: 0.611 for the first, no more than 0.5 for the second.

G9A A15G A20U U28C A45U and U8G U19A C22A C66U cannot be ordered by yeast fitness: no more than 0.5 for the first, no more than 0.5 for the second.

U8G C22U A43G and U8G G52C G67A cannot be ordered by yeast fitness: no more than 0.5 for the first, no more than 0.5 for the second.

Compared with U8C U19A, U8G C22U G51C G58A is lower in yeast fitness: 0.923 for the first, no more than 0.5 for the second.

In the case of U8G A14U G18A G50A A57U A70G, the yeast fitness is reported as no more than 0.5.
